Assay results published in ChEMBL document CHEMBL4837218, “Synthesis and in vitro antitumour activity of 4(R)-methyl-3-O-phosphonomethyl-α-l-threose nucleosides” (Eur J Med Chem, 2021).
pIC50: −log10 of the molar value. Activity calls are given as the source filed them. No cut-off for these calls is given here.

How the values were obtained:
MCF7 [1] = assay: Cell cycle arrest in human MCF7 cells assessed as accumulation at S phase at 1 uM measured after 48 hrs by propidium iodide staining based flow cytometry (reference value: 25.34 %); format: functional
MGC-803 = assay: Anticancer activity against human MGC-803 cells assessed as inhibition of cell growth measured after 72 hrs by MTT assay; format: functional, cell-based; settings: MGC-803, 72 h
Method in brief: (§1)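 Cells seeded at 3000 exponentially growing cells/well and incubated 12 h at 37 °C. Medium then replaced with fresh medium containing graded compound concentrations for 72 h; 5-FU positive control. MTT (5 mg/mL solution) added for 4 h, formazan dissolved in DMSO, absorbance read at 570 nm (reference 630 nm). Relative percentage inhibition of viable cells calculated; IC50 reported as mean ± standard deviation.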

MDA-MB-231 [2] = assay: Induction of G2/M phase cell cycle arrest in human MDA-MB-231 cells assessed as upregulation of p-cdc25c at ser216 residue protein expression at 9 uM measured after 48 hrs by western blot analysis; format: functional, cell-based
MCF7 [3] = assay: Induction of apoptosis in human MCF7 cells assessed as increase in Bad protein expression at 1 to 4 uM measured after 48 hrs by western blot analysis; format: functional, cell-based; settings: dose 1-4 µM
Method in brief: (§2)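 MCF-7 and MDA-MB-231 breast cancer cells treated 48 h with a concentration series, then lysed for protein. SDS-PAGE on 5–15% gels, transfer to nitrocellulose. Blocked 2 h in 5% nonfat milk/PBS-0.1% Tween 20, primary antibodies overnight at 4 °C, biotin-conjugated secondary 1 h. X-ray film detection with densitometric quantification.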

MCF7 [4] = assay: Induction of apoptosis in human MCF7 cells assessed as early apoptotic cells at 4 uM measured after 48 hrs in presence of cdc25c inhibitor, NSC663284 by AnnexinV-FITC/PI staining based flow cytometry (reference value: 0.9%); format: functional
MCF7 [5] = assay: Induction of apoptosis in human MCF7 cells assessed as reduction in Mcl-1 protein expression at 1 to 4 uM measured after 48 hrs by western blot analysis; format: functional, cell-based; settings: dose 1-4 µM; method in brief: as §2
GES1 = assay: Antiproliferative activity against human GES1 cells assessed as growth inhibition measured after 72 hrs by MTT assay; format: functional, cell-based; settings: GES1, 72 h; method in brief: as §1
PC-3 = assay: Antiproliferative activity against human PC-3 cells assessed as cell growth inhibition measured after 72 hrs by MTT assay; format: functional, cell-based; settings: PC-3, 72 h; method in brief: as §1
MCF7 [6] = assay: Induction of mitochondrial membrane potential loss in human MCF7 cells assessed as red fluorescence intensity at 4 uM measured after 48 hrs by JC1 staining-based flow cytometry analysis (reference value: 91.9%); format: functional
MCF7 [7] = assay: Induction of DNA damage in human MCF7 cells assessed as increase in Chk1 protein expression at 1 to 4 uM measured after 48 hrs by western blot analysis; format: functional, cell-based; settings: dose 1-4 µM
Method in brief: (§3)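 Cells exposed to graded concentrations for 48 h, then proteins extracted. Run on SDS-PAGE (5–15% gels) and transferred to nitrocellulose. Blocked 2 h in 5% nonfat milk in PBS/0.1% Tween 20, primary antibody overnight at 4 °C, biotin-conjugated secondary 1 h. Visualized on X-ray film with densitometric quantitation; three independent experiments.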

MDA-MB-231 [8] = assay: Induction of G2/M phase cell cycle arrest in human MDA-MB-231 cells assessed as upregulation of p-cdc25c protein expression at 9 uM measured after 48 hrs in presence of cdc25c inhibitor, NSC663284 by western blot analysis; format: functional, cell-based
MCF7 [9] = assay: Induction of apoptosis in human MCF7 cells assessed as increase in cleaved PARP protein expression at 4 uM measured after 48 hrs in presence of cdc25c inhibitor, NSC663284 by western blot analysis; format: functional, cell-based
Method in brief: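 Four arms per cell line: untreated, test compound, 0.3 µM NSC663284 alone, and combination. Proteins harvested after 48 h and resolved by SDS-PAGE on 5–15% gels, transferred to nitrocellulose. Blocked 2 h in milk/PBS-Tween, primary antibodies overnight at 4 °C, biotin-conjugated secondary. Read on X-ray film with densitometry.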

MCF7 [10] = assay: Induction of apoptosis in human MCF7 cells assessed as late apoptotic cells at 4 uM measured after 48 hrs in presence of cdc25c inhibitor, NSC663284 by AnnexinV-FITC/PI staining based flow cytometry (reference value: 4.9%); format: functional
MDA-MB-231 [11] = assay: Cell cycle arrest in human MDA-MB-231 cells assessed as accumulation at G1 phase at 6 uM measured after 48 hrs by propidium iodide staining based flow cytometry (reference value: 46.28 %); format: functional
MDA-MB-231 [12] = assay: Induction of G2/M phase cell cycle arrest in human MDA-MB-231 cells assessed as upregulation of cdc25c protein expression at 9 uM measured after 48 hrs in presence of cdc25c inhibitor, NSC663284 by western blot analysis; format: functional, cell-based
MDA-MB-231 [13] = assay: Cell cycle arrest in human MDA-MB-231 cells assessed as accumulation at S phase at 6 uM measured after 48 hrs by propidium iodide staining based flow cytometry (reference value: 35.54 %); format: functional
MDA-MB-231 [14] = assay: Induction of apoptosis in human MDA-MB-231 cells assessed as early apoptotic cells at 9 uM measured after 48 hrs by Annexin V-FITC/propidium iodide staining based flow cytometric analysis (reference value: 1%); format: functional
MCF7 [15] = assay: Induction of G2/M phase cell cycle arrest in human MCF7 cells assessed as increase in cdc25c protein expression at 1 to 4 uM measured after 48 hrs by western blot analysis; format: functional, cell-based; settings: dose 1-4 µM; method in brief: as §3
MCF7 [16] = assay: Cell cycle arrest in human MCF7 cells assessed as accumulation at G1 phase at 4 uM measured after 48 hrs by propidium iodide staining based flow cytometry (reference value: 70.09 %); format: functional
SW-620 = assay: Antiproliferative activity against human SW-620 cells assessed as cell growth inhibition measured after 72 hrs by MTT assay; format: functional, cell-based; settings: SW-620, 72 h; method in brief: as §1
MDA-MB-231 [17] = assay: Antiproliferative activity against human MDA-MB-231 cells assessed as reduction in cell viability at 0.03 to 16 uM measured after 24 to 72 hrs by MTT assay; format: functional, cell-based; settings: dose 0.03-16 µM, time 24-72 hrs
Method in brief: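 MTT viability time course on the breast cancer cells with increasing compound concentrations for 24, 48 and 72 h. Cells seeded at 3000/well and allowed 12 h before treatment. MTT (5 mg/mL solution) applied for 4 h, crystals dissolved in DMSO, absorbance read at 570/630 nm. Viability expressed relative to untreated cells.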

MCF7 [18] = assay: Induction of G2/M phase cell cycle arrest in human MCF7 cells assessed as upregulation of p-cdc25c protein expression at 4 uM measured after 48 hrs in presence of cdc25c inhibitor, NSC663284 by western blot analysis; format: functional, cell-based
Method in brief: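 Four groups (untreated, test compound, 0.3 NSC663284, combination) treated 48 h before protein extraction. Lysates resolved by SDS-PAGE (5–15%) and blotted to nitrocellulose. Blocked 2 h in 5% milk/PBS-0.1% Tween 20, primary antibody overnight at 4 °C, biotinylated secondary 1 h. Detected on X-ray film and quantified by densitometry.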

MCF7 [19] = assay: Cell cycle arrest in human MCF7 cells assessed as accumulation at G1 phase at 2 uM measured after 48 hrs by propidium iodide staining based flow cytometry (reference value: 70.09 %); format: functional
MCF7 [20] = assay: Cell cycle arrest in human MCF7 cells assessed as accumulation at S phase at 4 uM measured after 48 hrs by propidium iodide staining based flow cytometry (reference value: 25.34 %); format: functional

For `C[C@H]1O[C@@H](n2cnc3c(N)nc(F)nc32)[C@H](O)[C@H]1OCP(=O)([O-])[O-].[Na+].[Na+]`, the Activity (MCF7 [1]) was 18.63%, the pIC50 (MGC-803) was 5.21 and the Activity (MDA-MB-231 [2]) was “Active”. The Activity (MCF7 [3]) was “Active”, the Activity (MCF7 [4]) was 8.6% and the Activity (MCF7 [5]) was “Active”. For the same compound, the pIC50 (GES1) was 5.29, the pIC50 (PC-3) was 5.66 and the Activity (MCF7 [6]) was 41.9%. The Activity (MCF7 [7]) was “Active”, the Activity (MDA-MB-231 [8]) was “inactive” and the Activity (MCF7 [9]) was “inactive”. For the same compound, the Activity (MCF7 [10]) was 5.2%, the Activity (MDA-MB-231 [11]) was 37.3% and the Activity (MDA-MB-231 [12]) was “inactive”. The Activity (MDA-MB-231 [13]) was 31.86%, the Activity (MDA-MB-231 [14]) was 24.8% and the Activity (MCF7 [15]) was “Active”. The Activity (MCF7 [16]) was 41.95%, the pIC50 (SW-620) was 5.18 and the Activity (MDA-MB-231 [17]) was “Active”. The Activity (MCF7 [18]) was “inactive”, the Activity (MCF7 [19]) was 41.43% and the Activity (MCF7 [20]) was 31.16%.
